The results in this text go back to ChEMBL document CHEMBL1150782, “Strong and selective inhibitors of hepatitis B virus replication among novel N4-hydroxy- and 5-methyl-beta-L-deoxycytidine analogues” (Antimicrob Agents Chemother, 2007).

Data set [1] in a line: Cytotoxicity against human HepG2 cells after 3 days by MTT assay. It is filed as cell-based. In short, it runs like this: (§1)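 HL-60 cells in RPMI or HepG2 cells in DMEM, seeded at 50,000 per well. Exposed for 3 days to varying compound concentrations at 37°C under humidified 5% CO2. Growth read by MTT reduction to formazan. CC50 is the concentration inhibiting growth by 50%; mean ± SD of at least three independent experiments.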

The subject of data set [2] is Hepatitis B virus. Kind of data set: Antiviral activity against HBV in HepG2.2.15 cells assessed as decrease in extracellular viral DNA level by RT-PCR. It is filed as functional, organism-based. The settings on record: HepG2 2.2.15. In short, it runs like this:
(§2)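 HepG2.2.15 (HBV-transfected) cells, ~10^5 per well in DMEM with 10% FBS; compound added at various concentrations with daily medium changes. Supernatants taken at day 3, 6 or 9, cleared, proteinase K digested, and HBV DNA amplified by PCR with subgenomic primers. Products run on 1% agarose, ethidium stained and imaged, calibrated against cloned HBV genome dilutions. EC50 taken from dose-response curves as 50% reduction of medium HBV DNA.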

Data set [3] relates to Hepatitis B virus. The data set is described as follows: Antiviral activity against HBV in HepG2.2.15 cells assessed as decrease in extracellular viral DNA level at 0.5 uM by PCR. The settings on record: HepG2 2.2.15, TDE = time-dependent effect. It is filed as functional, organism-based. In outline:
as §2

A short description of data set [4]: Cytotoxicity against human HL60 cells after 3 days by MTT assay. The conditions noted are these: HL-60 cells. The class given is cell-based. In short, it runs like this: as §1
A short description of data set [5]: Inhibition of HBV DNA polymerase. More on the design: species or system Hepatitis B virus. In short, it runs like this: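 Endogenous polymerase assay using HBV virions purified from untreated patient serum (>10^7 GE/ml) by ultracentrifugation and a sucrose step gradient. Incubated 1 h at 37°C; [3H]dCMP incorporation counted; IC50 from inhibition curves.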
Data set [6] concerns Hepatitis B virus. Kind of data set: Antiviral activity against HBV in HepG2.2.15 cells assessed as decrease in extracellular viral DNA level at 0.3 uM by PCR. It is filed as functional, organism-based. The conditions noted are these: HepG2 2.2.15, TDE = time-dependent effect. In short, it runs like this: as §2
Data set [7] in a line: Inhibition of duck HBV DNA polymerase. Further details: species or system Duck hepatitis B virus.
Data set [8] is described as follows: Cytotoxicity against human CEM cells. The class given is cell-based. The settings on record: CCRF-CEM cells.
Data set [9] has as its system Hepatitis B virus. Kind of data set: Antiviral activity against HBV in HepG2.2.15 cells assessed as decrease in extracellular viral DNA level at 0.1 uM by PCR. The class given is functional, organism-based. The settings on record: HepG2 2.2.15, TDE = time-dependent effect. In short, it runs like this:
as §2

Regarding `O=c1nc(NO)ccn1[C@@H]1CS[C@H](CO)O1`, the results for the CC50 at 72 h in data set [1] and in data set [4] were 1320 µM and 1450 µM, respectively. Further, the EC50 (in general, the concentration needed to bring the measured effect to its halfway point) in the data set on Hepatitis B virus [2] was determined as 0.51 µM. Also, the Activity result in the data set with Hepatitis B virus [3] is “tde”.
In the case of `O=c1nc(NO)ccn1[C@@H]1CC(F)[C@H](CO)O1` (stereo partly specified), the CC50 (usually the concentration that lowers cell viability or growth by half) at 72 h in data set [1] came out at 820 µM; in data set [4], 4400 µM. For the same compound, the EC50 with Hepatitis B virus [2] was found to be 25 µM.
As for `O=c1nc(NO)ccn1[C@@H]1C[C@@H](O)[C@H](COP(=O)(O)OP(=O)(O)OP(=O)(O)O)O1`, the IC50 – broadly, the midpoint of a concentration-inhibition curve – in [5] is 6 µM.
Same read-out and setting: with `Cc1cn([C@@H]2C=C[C@H](COP(=O)(O)OP(=O)(O)OP(=O)(O)O)O2)c(=O)nc1N` the figure was 6.2 µM.
Regarding `O=c1nc(NO)c(F)cn1[C@@H]1C[C@@H](O)[C@H](CO)O1`, the CC50 at 72 h was found to be 920 µM in data set [1] and 1370 µM in data set [4]. The EC50 in the data set with Hepatitis B virus [2] was 4.5 µM.
In turn, `O=c1nc(NO)ccn1[C@@H]1C=C[C@H](COP(=O)(O)OP(=O)(O)OP(=O)(O)O)O1` gave an IC50 in [5] of 0.21 µM.
Take `O=c1nc(NO)c(F)cn1[C@@H]1CS[C@H](CO)O1`: the CC50 at 72 h in data set [1] came out at 855 µM; in data set [4] it was 770 µM. In addition, the EC50 in the data set with Hepatitis B virus [2] turned out to be 5 µM.
In the case of `Cc1cn([C@@H]2C[C@@H](N=[N+]=[N-])[C@H](COP(=O)(O)OP(=O)(O)OP(=O)(O)O)O2)c(=O)nc1N`, the IC50 in [5] worked out at 0.85 µM. This counts as sub-micromolar.
The same measure, in the same setting: for `Cc1cn([C@@H]2CC[C@H](COP(=O)(O)OP(=O)(O)OP(=O)(O)O)O2)c(=O)nc1N` the value was 6.5 µM.
Turning to `Nc1ccn([C@@H]2CS[C@H](CO)O2)c(=O)n1` [LAMIVUDINE], the CC50 at 72 h in data set [1] came out at 1200 µM; in data set [4] it was 1400 µM. The EC50 in the data set on Hepatitis B virus [2] was 0.1 µM. In addition, the Activity result in the data set with Hepatitis B virus [6] was “tde”.
Regarding `Cc1cn([C@@H]2C[C@@H](O)[C@H](COP(=O)(O)OP(=O)(O)OP(=O)(O)O)O2)c(=O)[nH]c1=O` [TELBIVUDINE 5'TRIPHOSPHATE], the values for the IC50 in [7] and in [5] were 1 µM and 0.46 µM, respectively.
`Nc1ccn([C@@H]2CS[C@H](COP(=O)(O)OP(=O)(O)OP(=O)(O)O)O2)c(=O)n1` [LAMIVUDINE TRIPHOSPHATE] returned an IC50 in data set [5] of 0.3 µM.
Consider `Nc1ccn([C@@H]2CC[C@H](CO)O2)c(=O)n1`, for which the CC50 at 72 h came to 85 µM in data set [1] and 94 µM in data set [4]. In the data set with Hepatitis B virus [2], the EC50 turned out to be 0.2 µM. In addition, in data set [8], the CC50 stood at 70 µM.
In the case of `Cc1cn([C@H]2C[C@H](O)[C@@H](CO)O2)c(=O)[nH]c1=O` [DOXRIBTIMINE], the CC50 at 72 h in data set [1] is 2100 µM; in data set [4], 1760 µM. Moreover, in the data set with Hepatitis B virus [2], the EC50 came to 0.3 µM.
Take `Cc1cn([C@@H]2CC[C@H](CO)O2)c(=O)nc1N`: the figures for the CC50 at 72 h in [1] and in data set [4] were 1550 µM and 950 µM, respectively. In addition, the EC50 in the data set with Hepatitis B virus [2] is above 50 µM.
Taken in the same sequence, the figures for `Cc1cn([C@@H]2C=C[C@H](CO)O2)c(=O)nc1N` were 1400 µM, 600 µM and above 50 µM.
Taken in the same sequence, the figures for `Cc1cn([C@@H]2C[C@@H](O)[C@H](CO)O2)c(=O)nc1N` were above 2000 µM, above 2000 µM and 0.9 µM.
Compound `Cc1cn([C@@H]2C[C@@H](F)[C@H](COP(=O)(O)OP(=O)(O)OP(=O)(O)O)O2)c(=O)nc1N` had an IC50 in data set [5] of 1.9 µM. In other words, the single-digit micromolar range.
`Cc1cn([C@@H]2C[C@@H](O)[C@H](COP(=O)(O)OP(=O)(O)OP(=O)(O)O)O2)c(=O)nc1NO` had an IC50 in [5] of 4 µM.
As to `[N-]=[N+]=N[C@@H]1C[C@@H](n2ccc(NO)nc2=O)O[C@H]1CO`, the half-maximal cytotoxic concentration (CC50) at 72 h in [1] worked out at 1160 µM; in data set [4], 2000 µM. For the same compound, the EC50 in the data set with Hepatitis B virus [2] worked out at 50 µM.
Taken in the same sequence, the figures for `O=c1nc(NO)ccn1[C@@H]1CC[C@H](CO)O1` were 2250 µM, 1600 µM and 0.55 µM.
In turn, `O=c1nc(NO)ccn1[C@@H]1CC[C@H](COP(=O)(O)OP(=O)(O)OP(=O)(O)O)O1` gave an IC50 in data set [5] of 0.99 µM.
Turning to `Nc1ccn([C@@H]2C=C[C@H](CO)O2)c(=O)n1`, the CC50 in data set [8] turned out to be 20 µM.
Consider `Cc1cn([C@@H]2C[C@@H](O)[C@H](COP(=O)(O)OP(=O)(O)OP(=O)(O)O)O2)c(=O)nc1N`, for which, in [5], the IC50 worked out at 0.9 µM.
`Cc1cn([C@@H]2C[C@@H](O)[C@H](CO)O2)c(=O)nc1NO`: the figures for the CC50 at 72 h in data set [1] and in [4] were 490 µM and 600 µM, respectively. Besides, the EC50 in the data set with Hepatitis B virus [2] is 5.04 µM.
`Cc1cn([C@@H]2C[C@@H](F)[C@H](CO)O2)c(=O)nc1N`: the CC50 at 72 h was 1800 µM in data set [1] and 1650 µM in [4]. For the same compound, the EC50 with Hepatitis B virus [2] is above 50 µM.
On to `O=c1nc(NO)ccn1[C@@H]1C=C[C@H](CO)O1`, for which the CC50 at 72 h in data set [1] came to 2500 µM; in data set [4], 3500 µM. In the data set on Hepatitis B virus [2], the EC50 was 0.03 µM. Besides, the Activity result in the data set with Hepatitis B virus [9] was “tde”.
Consider `O=c1nc(NO)ccn1[C@@H]1C[C@@H](O)[C@H](CO)O1`, for which the figures for the CC50 at 72 h in data set [1] and in data set [4] were 545 µM and 460 µM, respectively. For the same compound, in the data set with Hepatitis B virus [2], the EC50 stood at 2.38 µM.
The corresponding values for `Cc1cn([C@@H]2C[C@@H](N=[N+]=[N-])[C@H](CO)O2)c(=O)nc1N` are 1750 µM, 1900 µM and 13 µM.
The corresponding values for `Nc1nc(=O)n([C@@H]2CS[C@H](CO)O2)cc1F` [EMTRICITABINE] are 765 µM, 845 µM and 0.1 µM.
